Source: PubChem (Sanford-Burnham Center for Chemical Genomics)
Rows were chosen to be rich in hits. Some 1.5% of all compounds tested hit in one or more screens of this group.
APJ antagonist – antagonists of human APJ apelin receptor; P35414; CHO-K1 APJ beta-arrestin complementation, luminescence; inhibition, % at 20 µM; 330,000 tested, 0.32% active; AID 2521;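 active = inhibition above about 40% at 20 µM, limit read from the data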;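 also: cells challenged with 10 nM apelin-13 agonist together with compound; plate controls were apelin-13 plus DMSO wells for no effect and DMSO wells lacking apelin-13 for full effect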
EBI2 antag – blocks human EBI2 receptor beta-arrestin signaling | P32249 | EBI2 beta-arrestin recruitment, luminescence, 7a,25-OHC stimulated | inhibition, % at 5 µM | 360,000 tested, 0.81% active | AID 651636; in the data active = inhibition above about 38%;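 also: enzyme fragment complementation signal reports receptor beta-arrestin coupling in cells; 0% = agonist plus DMSO wells and 100% = wells without agonist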
Target sequence (P32249 whole entry, looked up, the tested form may be a part): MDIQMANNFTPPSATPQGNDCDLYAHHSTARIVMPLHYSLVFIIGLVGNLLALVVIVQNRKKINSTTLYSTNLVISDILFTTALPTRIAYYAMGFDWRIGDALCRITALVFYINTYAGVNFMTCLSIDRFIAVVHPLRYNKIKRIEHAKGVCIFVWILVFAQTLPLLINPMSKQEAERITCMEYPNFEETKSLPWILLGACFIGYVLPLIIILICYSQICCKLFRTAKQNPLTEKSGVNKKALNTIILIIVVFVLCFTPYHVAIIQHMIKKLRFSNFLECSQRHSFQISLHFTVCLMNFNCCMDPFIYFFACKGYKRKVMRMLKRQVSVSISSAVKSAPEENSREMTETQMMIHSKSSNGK
APJ ag – APJ receptor agonism. P35414. CHO-K1 APJ PathHunter beta-arrestin, luminescence; 0% DMSO wells, 100% apelin. activation, % at 20 µM. 330,000 tested, 0.11% active. AID 2520;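 active = activation more than six SD over the plate average, tested at 20 µM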;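 also: 0% = DMSO alone and 100% = apelin-13 at 10 nM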
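Incubation: overnight seeding, 90 min compound at 25 °C, 1 h detection; test system: PathHunter CHO-K1 APJ (AGTRL-1) beta-arrestin reporter cells; amount: 1000 cells/well; doses: one dose, 20 µM compound, 1% DMSO; measured by: beta-gal luminescence; measure: agonist-driven arrestin binding to APJ; benchmarks: negative DMSO alone, positive Apelin-13 at 10 nM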
CXCR6 block – inhibitors of human CXCR6 receptor; O00574; CHO-K1 PathHunter CXCR6 beta-arrestin, luminescence; inhibition, % at 20 µM; 360,000 tested, 0.36% active; in the data active = inhibition above about 34%, passing the limit was not always enough;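 also: antagonist mode with CXCL16 agonist at 10 nM final; 0% = 10 nM CXCL16 with DMSO and 100% = unstimulated wells without agonist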
CCR6 antag – antagonists of human CCR6 receptor; AID 493098; inhibition, % at 20 µM; P51684; 340,000 tested, 0.49% active; CHO-K1 CCR6 PathHunter beta-arrestin, luminescence, CCL20-stimulated;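 active = compounds whose inhibition of the agonist-driven luminescence signal at 20 µM reaches about 50%, limit read from the data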;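 also: cells stimulated with CCL20 at 14 nM final; plate controls were DMSO with CCL20 for no effect and DMSO without agonist for full effect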
Active calls of the source: *; nt = not tested or not shown.

SMILES | APJ antagonist | EBI2 antag | APJ ag | CXCR6 block | CCR6 antag
CC1OC2CC(=O)OC2C2=C1C(=O)c1c(O)cccc1C2=O (configuration not stated) | nt | -28 | nt | 79* | nt
O=C(Nc1cc(S(=O)(=O)Nc2ccccc2Cl)ccc1O)c1sc2cc(Cl)ccc2c1Cl | 13 | 8 | -2 | 26 | 75*
CCN(Cc1ccc(NC(C)=O)cc1)CC1CCCN(CCc2cccc(OC)c2)C1 (configuration not stated) | -8 | 4 | 1 | 2 | 7
Cc1noc(/C=C/c2ccco2)c1S(=O)(=O)N1CCC(C(=O)NCc2ccco2)CC1 | 2 | 3 | -4 | -7 | 22
COc1ccc(S(=O)(=O)N2CCC(C(=O)NC3CC3)CC2)cc1OC | -6 | -2 | 2 | -8 | 14
CCOc1cc(/C=N/Nc2nc(C)cc(=O)[nH]2)ccc1O | -13 | 0 | -4 | -8 | 2
Cc1ccc(-c2cc(-c3ccccc3)c(C#N)c(N)n2)o1 | 0 | -5 | -6 | 1 | 78*
CNC(=O)c1c(I)c(C(=O)NCC(=O)Nc2c(I)c(C(=O)O)c(I)c(C(=O)NCCO)c2I)c(I)c(N(C)C(C)=O)c1I | -7 | -8 | -4 | 0 | -9
CN(C(=O)c1cccc(NC(=O)Cc2ccc(NC(=O)C3CCN(S(=O)(=O)c4cccc([N+](=O)[O-])c4)CC3)cc2)c1)C1CCCC1 | nt | 36 | nt | -4 | 2
Cc1cccc(C(=O)Oc2ccc3ccc(O)cc3c2)c1 | 12 | 4 | 0 | -4 | -7
CC(C)C1Nc2c(O)cc(Cl)c([N+](=O)[O-])c2C2C=CCC21 (configuration not stated) | nt | 2 | nt | 30 | 50*
O=C(Nc1nnc(-c2cccs2)o1)c1cccc(C(F)(F)F)c1 | 0 | -6 | -2 | 44* | 44
O=C(CCC(=O)OCC(=O)c1ccc([N+](=O)[O-])cc1)Nc1ccccc1Cl | -58 | -14 | 7 | -7 | -6
O=C(NCCc1ccccc1)c1ccc2c(c1)S(=O)(=O)N=C1CCCCCN12 | 1 | 4 | -3 | -7 | -3
O=C(O)c1ccccc1NS(=O)(=O)c1cccc(-n2sc3ccccc3c2=O)c1 | -34 | 96* | 2 | -18 | -36
Cc1ccc2c(c1Br)/C(=N/N1C(=O)c3ccccc3C1=O)C(=O)N2 | 38 | 5 | -10 | 9 | 21
CCOP(=O)(OCC)C(C#N)=C1SCN(c2ccc(Cl)cc2)CS1 | 20 | 2 | -1 | 28 | 82*
O=C(Cn1c(N2CCN(c3ccccc3)CC2)nc2ccccc21)c1ccccc1 | 23 | 10 | -1 | 26 | 50*
O=C(Cn1sc2ccccc2c1=O)NC12CC3CC(CC(C3)C1)C2 | 3 | 32 | 8 | 41* | 29
Cc1[nH]nc(SCC(=O)NC2CCCCC2)c1[N+](=O)[O-] | 3 | -9 | -8 | -2 | 15
CCN1C/C(=C/c2cccc([N+](=O)[O-])c2)C(=O)/C(=C/c2cccc([N+](=O)[O-])c2)C1 | nt | 27 | nt | 22 | 62*
CC(OC(=O)c1ccc(S(C)(=O)=O)c([N+](=O)[O-])c1)C(=O)NC1C2CC3CC(C2)CC1C3 (configuration not stated) | nt | 65* | nt | 11 | nt
CCCCC1C(=O)N(c2ccccc2)N(c2ccc(O)cc2)C1=O (configuration not stated) | 22 | 22 | -7 | 43* | 57*
Cc1ccccc1OCCCN1C(=O)C(=O)c2cccc(C)c21 | 48* | 12 | -8 | 30 | 58*
CCOc1ccc(CCNC(=O)CN2C(=O)c3cccnc3Oc3ccc(Cl)cc32)cc1 | -24 | 4 | 0 | 12 | 10
SMILES | APJ antagonist | EBI2 antag | APJ ag | CXCR6 block | CCR6 antag
Cc1c(-c2cccc(Cl)c2)nc2ccccc2c1C(=O)NC1CC1 | -53 | 1 | -6 | 1 | 10
COc1cc2oc(=O)cc(CN3CCN(C(C)=O)CC3)c2cc1Cl | nt | -1 | nt | 3 | nt
C(=N\Nc1nc2ccccc2s1)/c1ccccn1 | 34 | nt | -2 | nt | 77*
O=C(N/N=C/c1ccccc1Cl)c1ccncc1 | -17 | -8 | -4 | 0 | -5
CN(CCOc1ccc(Cl)cc1)C(=O)c1cccc(S(=O)(=O)N2CCN(c3ccc(F)cc3)CC2)c1 | nt | 56* | nt | 21 | 7
Clc1ccc(-c2cn3c(n2)-c2ccccc2C3)cc1Cl | -9 | 57* | -3 | 0 | 6
Cc1ccc(C(CNS(=O)(=O)c2cc(F)ccc2F)N2CCN(C)CC2)cc1 (configuration not stated) | -58 | 8 | 6 | 7 | -3
C[C@H](CO)N1C[C@H](C)[C@@H](CN(C)C(=O)Nc2ccccc2)Oc2ccc(NC(=O)CCC(F)(F)F)cc2C1=O | -3 | -14 | 0 | -5 | -4
